# In ChEMBL document CHEMBL1255287, “Induction of L1 and L2 beta-lactamase production in Stenotrophomonas maltophilia is dependent on an AmpR-type regulator” (2008):
# Calls of active or inactive are those of the source. The rule behind the calls is not given here.
# Tests used:
# [1] = test system: Stenotrophomonas maltophilia; test: Induction of beta-lactamase L1 expression in Stenotrophomonas maltophilia K279a at 5 to 20 mg/L after 2 hrs […]; format: functional, organism-based
# Outline: (§1)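 Cells at OD600 0.4 grown 2 h with inducer at the stated concentration. Nitrocefin-hydrolysing activity measured in cell extracts, total first, then L2 alone after adding EDTA to 100 μM (inhibits L1). L1 = total − L2. Specific activity divided by that of an identically treated uninduced culture gives fold induction. Mean of three experiments.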
# [2] = test system: Stenotrophomonas maltophilia; test: Induction of beta-lactamase L2 expression in Stenotrophomonas maltophilia K279a at 5 to 20 mg/L after 2 hrs […]; format: functional, organism-based; outline: as §1
# [3] = test system: Stenotrophomonas maltophilia; test: Antimicrobial activity against Stenotrophomonas maltophilia K279a expressing beta-lactamase L1 and L2 by agar dilution method; format: functional
# Outline: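 MICs by BSAC standard agar dilution on Mueller-Hinton agar against wild-type K279a and its ampR frameshift derivative.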
# [4] = test system: Stenotrophomonas maltophilia; test: Antimicrobial activity against Stenotrophomonas maltophilia K279a harboring -121 frameshift mutation in ampR gene by agar dilution method; format: functional
# Outline: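 MICs by BSAC standard agar dilution on Mueller-Hinton agar against S. maltophilia K279a carrying a frameshift-disrupted ampR (ampRFS); values in mg/liter.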
# [5] = test system: Stenotrophomonas maltophilia; test: Induction of beta-lactamase L1 expression in Stenotrophomonas maltophilia M1 mutant assessed as L1 activity at 10 mg/L after 2 hrs by […] method; format: functional
# Outline: (§2)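 Nutrient broth cultures were grown to OD600 0.4, then exposed to 10 mg/liter imipenem as inducer for 2 h. Uninduced cultures were grown to OD600 0.6. Total nitrocefin-hydrolysing specific activity of cell extracts was read spectrophotometrically, then reassayed after adding EDTA to 100 μM to inhibit L1. Values are percent L1 or L2 of total activity, as means of three experiments.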
# [6] = test system: Stenotrophomonas maltophilia; test: Induction of beta-lactamase L2 expression in Stenotrophomonas maltophilia M1 mutant assessed as L2 activity at 10 mg/L after 2 hrs by […] method; format: functional; outline: as §2
# [7] = test system: Stenotrophomonas maltophilia; test: Induction of beta-lactamase L2 expression in Stenotrophomonas maltophilia K279a at 0.1 to 0.8 mg/L after 2 hrs […]; format: functional, organism-based; outline: as §1
# [8] = test system: Stenotrophomonas maltophilia; test: Induction of beta-lactamase L1 expression in Stenotrophomonas maltophilia K279a at 0.1 to 0.8 mg/L after 2 hrs […]; format: functional, organism-based; outline: as §1
# [9] = test system: Stenotrophomonas maltophilia; test: Induction of beta-lactamase L1 expression in Stenotrophomonas maltophilia M2 mutant assessed as L1 activity at 10 mg/L after 2 hrs by […] method; format: functional; outline: as §2
# [10] = test system: Stenotrophomonas maltophilia; test: Induction of beta-lactamase L2 expression in Stenotrophomonas maltophilia M2 mutant assessed as L2 activity at 10 mg/L after 2 hrs by […] method; format: functional; outline: as §2
Structure (SMILES),MIC [3],MIC [4],also measured
CO[C@@]1(NC(=O)Cc2cccs2)C(=O)N2C(C(=O)O)=C(COC(N)=O)CS[C@@H]21,,,Activity [1]: Active; Activity [2]: Active
CC1(C)S[C@@H]2[C@H](NC(=O)[C@H](N)c3ccccc3)C(=O)N2[C@H]1C(=O)O [AMPICILLIN],2050 µg/mL,8 µg/mL,
CO/N=C(\C(=O)N[C@@H]1C(=O)N2C(C(=O)O)=C(COC(C)=O)CS[C@H]12)c1csc(N)n1 [CEFOTAXIME],1020 µg/mL,< 4 µg/mL,
CC(C)(O/N=C(\C(=O)N[C@@H]1C(=O)N2C(C(=O)[O-])=C(C[n+]3ccccc3)CS[C@H]12)c1csc(N)n1)C(=O)O [CEFTAZIDIME],128 µg/mL,< 4 µg/mL,
C[C@@H](O)[C@H]1C(=O)N2C(C(=O)O)=C(SCCNC=N)C[C@H]12 [IMIPENEM ANHYDROUS],64 µg/mL,< 4 µg/mL,Activity [5]: 66%; Activity [6]: 34%; Activity [7]: Active; Activity [8]: Active; Activity [9]: 61%; Activity [10]: 39%
C[C@@H](O)[C@H]1C(=O)N2C(C(=O)O)=C(S[C@@H]3CN[C@H](C(=O)N(C)C)C3)[C@H](C)[C@H]12 [MEROPENEM],64 µg/mL,< 4 µg/mL,
CCN1CCN(C(=O)N[C@@H](C(=O)N[C@@H]2C(=O)N3[C@@H]2SC(C)(C)[C@@H]3C(=O)O)c2ccccc2)C(=O)C1=O [PIPERACILLIN],2050 µg/mL,32 µg/mL,
